# High-throughput results deposited in PubChem by several laboratories.
# CXCR6 block: CXCR6 (human) receptor inhibition. O00574. CHO-K1 PathHunter CXCR6 beta-arrestin, luminescence. inhibition, % at 20 µM. hit rate 0.36% among 360,000. AID 602244; in the data active = inhibition above about 34%, passing the limit was not always enough;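 note: antagonist mode with CXCL16 agonist at 10 nM final; 0% = 10 nM CXCL16 with DMSO and 100% = unstimulated wells without agonist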
# APJ ag: APJ receptor agonism | P35414 | CHO-K1 APJ PathHunter beta-arrestin, luminescence; 0% DMSO wells, 100% apelin | activation, % at 20 µM | hit rate 0.11% among 330,000;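 active = activation more than six SD over the plate average, tested at 20 µM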;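 note: 0% = DMSO alone and 100% = apelin-13 at 10 nM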
# Target sequence (P35414 whole entry, looked up): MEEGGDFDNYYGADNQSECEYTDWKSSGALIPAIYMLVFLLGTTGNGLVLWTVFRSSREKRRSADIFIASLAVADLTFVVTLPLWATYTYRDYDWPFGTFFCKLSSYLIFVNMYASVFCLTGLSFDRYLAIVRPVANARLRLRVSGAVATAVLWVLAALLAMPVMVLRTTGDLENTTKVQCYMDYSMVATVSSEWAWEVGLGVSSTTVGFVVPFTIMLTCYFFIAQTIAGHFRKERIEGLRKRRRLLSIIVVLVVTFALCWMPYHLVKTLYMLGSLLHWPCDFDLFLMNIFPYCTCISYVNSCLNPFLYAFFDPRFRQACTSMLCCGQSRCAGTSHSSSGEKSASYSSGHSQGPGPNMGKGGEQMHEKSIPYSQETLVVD
#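 system = engineered CHO-K1 APJ arrestin reporter cells | input = 1000 cells per well | timing = overnight seeding, 90 min compound at 25 °C, 1 h detection | measured by = enzyme-fragment complementation luminescence | read-out = beta-arrestin recruitment to APJ as agonist activity, luminescent signal | control set = negative DMSO alone, positive Apelin-13 at 10 nM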
# APJ antag: APJ receptor antagonism. P35414. CHO-K1 APJ beta-arrestin complementation, luminescence. inhibition, % at 20 µM. hit rate 0.32% among 330,000;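 active = inhibition above about 40% at 20 µM, limit read from the data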;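 note: cells challenged with 10 nM apelin-13 agonist together with compound; plate controls were apelin-13 plus DMSO wells for no effect and DMSO wells lacking apelin-13 for full effect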
# CCR6 antagonist: CCR6 (human) receptor antagonism; P51684; CHO-K1 CCR6 PathHunter beta-arrestin, luminescence, CCL20-stimulated; inhibition, % at 20 µM; hit rate 0.49% among 340,000; AID 493098;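 active = compounds whose inhibition of the agonist-driven luminescence signal at 20 µM reaches about 50%, limit read from the data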;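 note: cells stimulated with CCL20 at 14 nM final; plate controls were DMSO with CCL20 for no effect and DMSO without agonist for full effect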
# EBI2 block: EBI2 (human) antagonism; P32249; EBI2 beta-arrestin recruitment, luminescence, 7a,25-OHC stimulated; inhibition, % at 5 µM; hit rate 0.81% among 360,000; AID 651636; in the data active = inhibition above about 38%;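 note: enzyme fragment complementation signal reports receptor beta-arrestin coupling in cells; 0% = agonist plus DMSO wells and 100% = wells without agonist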
# m5-HT2A agonist: activates the mouse 5-HT2A serotonin receptor | AID 624169 | activation, % at 7.6 µM | P35363 | hit rate 0.66% among 360,000 | CHO-K1 mHTR2A beta-arrestin complementation, luminescence; percent of 30 µM serotonin response;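 active = activation above a run cutoff, the mean activation of all tested compounds plus 3 SD, cut at about 14% in these data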;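 note: 0% = plate median of compound wells and 100% = 30 µM serotonin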
# EBI2 antag conf: confirmation of human EBI2 receptor antagonists; shares compounds with EBI2 block; EBI2 beta-arrestin luminescence, 7a,25-OHC antagonism; AID 651997; hit rate 29% among 2,400; inhibition, % at 5 µM;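 active = inhibition of at least 50%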
# EBI2 ag: counter-screen for EBI2 antagonists: EBI2 agonist activity | shares compounds with EBI2 block | EBI2-expressing cells, agonist mode, luminescence, 60 min; 0% vehicle, 100% 7α,25-dihydroxycholesterol control | activation, % at 5 µM | 2,400 tested, under 10 active;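 active = activation of at least 50%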
# bGal counter: beta-galactosidase inhibition counter-screen | shares compounds with EBI2 block | AID 652176 | purified beta-galactosidase, luminescent Galacton Star, 15 min | hit rate 1% among 2,400 | inhibition, % at 5 µM;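 active = replicate-average signal at least 3 plate SD below neutral wells, shown as high inhibition, flagging enzyme-inhibiting false positives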;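 note: 0% = DMSO wells with enzyme and 100% = wells lacking enzyme; higher means stronger loss of beta-gal luminescence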
# The depositor's hits bear a star; x = no result given. A selection: hits, their analogues and other compounds. The true share with any hit is near 2.1%.
SMILES,CXCR6 block,APJ ag,APJ antag,CCR6 antagonist,EBI2 block,m5-HT2A agonist,EBI2 antag conf,EBI2 ag,bGal counter
CC(C)c1ccc(C(C)NCCS(=O)(=O)c2ccc(Cl)cc2)cc1 (configuration not stated),6,-3,5,12,72*,6,49,1,12
N#C/C(=C(\O)Cc1ccccc1)c1nc2ccccc2[nH]1,8,-6,10,17,-1,-3,x,x,x
O=C(CC1C(=O)NCCN1Cc1ccccc1C(F)(F)F)NCCN1CCOCC1 (configuration not stated),5,-2,4,1,-17,3,x,x,x
CCOC(=O)c1c(C)[nH]c(C(=O)O)c1C,-7,-1,6,6,3,2,x,x,x
COc1ccc(C(=O)N2CCN(S(=O)(=O)c3ccc(C)cc3C)CC2)cc1OC,-3,1,13,-1,48*,8,51*,2,7
COc1ccccc1CNc1nc(NC(C)C)nc2cc(-c3ccccc3)sc12,3,x,x,x,50*,-8,50*,-2,-8
COc1cccc(/C=C2\C(=O)N(c3cccc(C)c3)C(=O)c3ccccc32)c1,-10,0,9,14,17,4,x,x,x
Cc1nnc2sc(SCC(=O)Nc3ccc(Cl)cc3)nn2c1=O,0,-1,-15,1,6,-1,x,x,x
COc1cc(C)ccc1OCCCOc1ccccc1Cl,0,-1,14,11,15,-2,x,x,x
O=C(/C=C/c1ccc([N+](=O)[O-])cc1)N1CCN(c2ccccc2F)CC1,5,2,8,-10,68*,-2,24,2,7
CC(C)(C)c1ccc(C(=O)NNC(=S)NC(=O)c2cccnc2)cc1,28,-5,22,27,-13,7,x,x,x
Cc1cccc(OCC(=O)N/N=C/c2cn[nH]c2-c2ccc(Cl)c(Cl)c2)c1,-15,9,-10,-6,39*,2,1,0,-11
CCOC(=O)c1cnn(-c2nc(-c3cccc(F)c3)cs2)c1C(F)(F)F,-1,-2,5,9,48*,1,43,2,3
COc1ccc(NC(=S)NN(C)C(=S)Nc2ccc(OC)cc2)cc1,2,-2,-27,6,67*,0,24,0,0
COc1ccc(Cc2nnc(Nc3ccccc3)s2)cc1Br,-12,-1,3,4,35*,-5,19,0,9
O=C(CN1CCN(S(=O)(=O)c2ccc(Br)cc2)CC1)N/N=C/c1cccs1,1,-2,8,11,41,-2,x,x,x
COc1ccc(N2CCN(C(=O)COc3ccc4ccccc4c3)CC2)cc1,4,-2,21,-2,85*,-4,35,1,5
COc1ccc(-c2cc(C(=O)N3CCN(c4ccccc4OC)CC3)no2)cc1,6,-4,-6,11,68*,2,42,-2,-10
C=CCC1(CC=C)CCCN1C(=O)C1CCC(=O)N(CCc2ccc(OC)cc2)C1 (configuration not stated),3,-1,-20,15,57*,-1,40,0,7
CN(Cc1nc(Cc2ccccc2F)no1)[C@@H]1CS(=O)(=O)C[C@H]1O,-9,-1,-8,6,-4,8,x,x,x
Cc1ccc(-n2c(P(C)(=O)O)nc3ccccc32)cc1,-3,-1,9,-8,-7,-1,x,x,x
COc1cccc(C(C[N+](=O)[O-])c2c(C)[nH]n(-c3ccccc3)c2=O)c1 (configuration not stated),8,4,-12,12,-36,5,x,x,x
CCC1CCCCN1C(=S)Nc1ccc(OC(F)F)cc1 (configuration not stated),-5,-2,-4,10,55*,2,0,0,2
O=C(C1CCCN(Cc2nc(-c3cccs3)no2)C1)N1CCOCC1 (configuration not stated),-10,-2,-24,2,-3,-1,x,x,x
